Experimental data taken from ChEMBL document CHEMBL1149086, “Antimalarial and antitumor evaluation of novel C-10 non-acetal dimers of 10beta-(2-hydroxyethyl)deoxoartemisinin” (J Med Chem, 2004).

How the values were obtained:
MOLT-4 [1] = test: Concentration of the drug required to achieve 50% cytotoxicity against leukemia MOLT-4 cell line; format: cell-based; conditions: human
KM12 [2] = test: Concentration of the drug required to achieve 50% cytotoxicity against colon KM12 cancer cell line; format: cell-based; conditions: human
HCT-116 [3] = test: inhibition against colon HCT116 cancer cell line; format: functional; conditions: Homo sapiens
NCI/ADR-RES [4] = test: Concentration required to achieve total growth inhibition against breast NCI/ ADR-RES cancer cell line; format: functional; conditions: Homo sapiens
HT-29 [5] = test: Concentration of the drug required to achieve 50% cytotoxicity against colon HT-29 cancer cell line; format: cell-based; conditions: human
SW-620 [6] = test: Concentration required to achieve total growth inhibition against colon SW-620 cancer cell line; format: functional; conditions: Homo sapiens
COLO 205 [7] = test: Concentration required to achieve total growth inhibition against colon COLO 205 cancer cell line; format: functional; conditions: Homo sapiens
HCT-15 [8] = test: Concentration of the drug required to achieve 50% cytotoxicity against colon HCT-15 cancer cell line; format: cell-based; conditions: human
RPMI-8226 [9] = test: inhibition against leukemia RPMI-8226 cell line; format: functional; conditions: Homo sapiens
NCI/ADR-RES [10] = test: inhibition against breast NCI/ ADR-RES cancer cell line; format: functional; conditions: Homo sapiens
LOX IMVI [11] = test: Concentration required to achieve total growth inhibition against melanoma LOX IMVI cell line; format: functional; conditions: Homo sapiens
UACC-62 [12] = test: Concentration required to achieve total growth inhibition against melanoma UACC-62 cell line; format: functional; conditions: Homo sapiens
COLO 205 [13] = test: Concentration of the drug required to achieve 50% cytotoxicity against colon COLO 205 cancer cell line; format: cell-based; conditions: human
LOX IMVI [14] = test: Concentration of the drug required to achieve 50% cytotoxicity against melanoma LOX IMVI cell line; format: cell-based; conditions: human
Plasmodium falciparum = test: In vitro antimalarial activity against Plasmodium falciparum HB3 by [3H]hypoxanthine uptake; format: functional, organism-based
CCRF-CEM [15] = test: inhibition against leukemia CCRF-CEM cell line; format: functional; conditions: Homo sapiens
SW-620 [16] = test: Concentration of the drug required to achieve 50% cytotoxicity against colon SW-620 cancer cell line; format: cell-based; conditions: human
KM12 [17] = test: inhibition against colon KM12 cancer cell line; format: functional; conditions: Homo sapiens
MOLT-4 [18] = test: inhibition against leukemia MOLT-4 cell line; format: functional; conditions: Homo sapiens
KM12 [19] = test: Concentration required to achieve total growth inhibition against colon KM12 cancer cell line; format: functional; conditions: Homo sapiens
COLO 205 [20] = test: inhibition against colon COLO 205 cancer cell line; format: functional; conditions: Homo sapiens
SR [21] = test: inhibition against leukemia SR cell line; format: functional; conditions: Homo sapiens
HCT-116 [22] = test: Concentration of the drug required to achieve 50% cytotoxicity against colon HCT116 cancer cell line; format: cell-based; conditions: human
HCT-15 [23] = test: inhibition against colon HCT-15 cancer cell line; format: functional; conditions: Homo sapiens
SR [24] = test: Concentration of the drug required to achieve 50% cytotoxicity against leukemia SR cell line; format: cell-based; conditions: human
HL-60 [25] = test: Inhibitory concentration against HL60 cells; format: functional, cell-based; conditions: Homo sapiens
In short: (§1)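 HL60 (2.5 × 10⁴/well) or Jurkat (1 × 10⁵/well) in RPMI-1640 with 10% FBS and 1% L-glutamine, 5% CO2, 37 °C. Exposed to 10⁻¹⁰–10⁻⁴ M for 72 h, final DMSO below 0.5% v/v. [3H]-thymidine (0.5 μCi) added for the final 24 h. Incorporation counted by β-scintillation.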

PC-3 [26] = test: Concentration required to achieve total growth inhibition against prostate PC-3 cell line; format: functional; conditions: Homo sapiens
HCC 2998 [27] = test: Concentration of the drug required to achieve 50% cytotoxicity against colon HCC2998 cancer cell line; format: cell-based; conditions: human
CCRF-CEM [28] = test: Concentration of the drug required to achieve 50% cytotoxicity against leukemia HL-60(TB) cell line; format: cell-based; conditions: human
LOX IMVI [29] = test: inhibition against melanoma LOX IMVI cell line; format: functional; conditions: Homo sapiens
PC-3 [30] = test: Concentration of the drug required to achieve 50% cytotoxicity against prostate PC-3 cell line; format: cell-based; conditions: human
T47D [31] = test: inhibition against breast T-47D cancer cell line; format: functional; conditions: Homo sapiens
RPMI-8226 [32] = test: Concentration of the drug required to achieve 50% cytotoxicity against leukemia RPMI-8226 cell line; format: cell-based; conditions: human
HL-60 [33] = test: inhibition against leukemia HL-60(TB) cell line; format: functional; conditions: Homo sapiens
SW-620 [34] = test: inhibition against colon SW-620 cancer cell line; format: functional; conditions: Homo sapiens
UACC-62 [35] = test: inhibition against melanoma UACC-62 cell line; format: functional; conditions: Homo sapiens
SR [36] = test: Concentration required to achieve total growth inhibition against leukemia SR cell line; format: functional; conditions: Homo sapiens
NCI/ADR-RES [37] = test: Concentration of the drug required to achieve 50% cytotoxicity against breast NCI/ ADR-RES cancer cell line; format: cell-based; conditions: human
K562 [38] = test: Concentration required to achieve total growth inhibition against leukemia K-562 cell line; format: functional; conditions: Homo sapiens
MCF7 [39] = test: Concentration of the drug required to achieve 50% cytotoxicity against breast MCF-7 cancer cell line; format: cell-based; conditions: human
T47D [40] = test: Concentration required to achieve total growth inhibition against breast T-47D cancer cell line; format: functional; conditions: Homo sapiens
SK-MEL-5 [41] = test: Concentration required to achieve total growth inhibition against melanoma SK-MEL-5 cell line; format: functional; conditions: Homo sapiens
CCRF-CEM [42] = test: Concentration required to achieve total growth inhibition against leukemia CCRF-CEM cell line; format: functional; conditions: Homo sapiens
HCT-15 [43] = test: Concentration required to achieve total growth inhibition against colon HCT-15 cancer cell line; format: functional; conditions: Homo sapiens
SK-MEL-5 [44] = test: inhibition against melanoma SK-MEL-5 cell line; format: functional; conditions: Homo sapiens
HCC 2998 [45] = test: inhibition against colon HCC2998 cancer cell line; format: functional; conditions: Homo sapiens
MOLT-4 [46] = test: Concentration required to achieve total growth inhibition against leukemia MOLT-4 cell line; format: functional; conditions: Homo sapiens
HCC 2998 [47] = test: Concentration required to achieve total growth inhibition against colon HCC2998 cancer cell line; format: functional; conditions: Homo sapiens
CCRF-CEM [48] = test: Concentration of the drug required to achieve 50% cytotoxicity against leukemia CCRF-CEM cell line; format: cell-based; conditions: human
HCT-116 [49] = test: Concentration required to achieve total growth inhibition against colon HCT116 cancer cell line; format: functional; conditions: Homo sapiens
K562 [50] = test: inhibition against leukemia K-562 cell line; format: functional; conditions: Homo sapiens
SK-MEL-5 [51] = test: Concentration of the drug required to achieve 50% cytotoxicity against melanoma SK-MEL-5 cell line; format: cell-based; conditions: human
HL-60 [52] = test: Concentration required to achieve total growth inhibition against leukemia HL-60(TB) cell line; format: functional; conditions: Homo sapiens
Malme-3M [53] = test: Concentration of the drug required to achieve 50% cytotoxicity against melanoma MALME-3M cell line; format: cell-based; conditions: human
MCF7 [54] = test: Concentration required to achieve total growth inhibition against breast MCF-7 cancer cell line; format: functional; conditions: Homo sapiens
RPMI-8226 [55] = test: Concentration required to achieve total growth inhibition against leukemia RPMI-8226 cell line; format: functional; conditions: Homo sapiens
HT-29 [56] = test: Concentration required to achieve total growth inhibition against colon HT-29 cancer cell line; format: functional; conditions: Homo sapiens
UACC-62 [57] = test: Concentration of the drug required to achieve 50% cytotoxicity against melanoma UACC-62 cell line; format: cell-based; conditions: human
Jurkat = test: Inhibitory concentration against Jurkat cells; format: functional, cell-based; conditions: Homo sapiens; in short: as §1
HT-29 [58] = test: inhibition against colon HT-29 cancer cell line; format: functional; conditions: Homo sapiens
T47D [59] = test: Concentration of the drug required to achieve 50% cytotoxicity against breast T-47D cancer cell line; format: cell-based; conditions: human
MCF7 [60] = test: inhibition against breast MCF-7 cancer cell line; format: functional; conditions: Homo sapiens
Malme-3M [61] = test: Concentration required to achieve total growth inhibition against melanoma MALME-3M cell line; format: functional; conditions: Homo sapiens
PC-3 [62] = test: inhibition against prostate PC-3 cell line; format: functional; conditions: Homo sapiens
Malme-3M [63] = test: inhibition against melanoma MALME-3M cell line; format: functional; conditions: Homo sapiens

For `COP(=O)(OCC[C@H]1O[C@@H]2OC3(C)CC[C@H]4[C@H](C)CC[C@@H]([C@H]1C)[C@@]24OO3)OCC[C@H]1O[C@@H]2OC3(C)CC[C@H]4[C@H](C)CC[C@@H]([C@H]1C)[C@@]24OO3` (single isomer, unassigned), the LC50 (MOLT-4 [1]) was 33.5 µM, the LC50 (KM12 [2]) was 40 µM and the GI50 (HCT-116 [3]) was 1850 nM. The TGI (NCI/ADR-RES [4]) was 22.1 µM, the LC50 (HT-29 [5]) was 40 µM and the TGI (SW-620 [6]) was 12.6 µM. For the same molecule, the TGI (COLO 205 [7]) was 210 nM, the LC50 (HCT-15 [8]) was 38.7 µM and the GI50 (RPMI-8226 [9]) was less than 10 nM. It also gave a GI50 (NCI/ADR-RES [10]) of 994 nM, a TGI (LOX IMVI [11]) of 16.4 µM and a TGI (UACC-62 [12]) of 18.4 µM. For the same molecule, the LC50 (COLO 205 [13]) was 2.59 µM, the LC50 (LOX IMVI [14]) was 52.9 µM and the IC50 (Plasmodium falciparum) was 0.09 nM. The GI50 (CCRF-CEM [15]) was 769 nM, the LC50 (SW-620 [16]) was 40 µM and the GI50 (KM12 [17]) was less than 10 nM. It also gave a GI50 (MOLT-4 [18]) of less than 10 nM, a TGI (KM12 [19]) of 12.6 µM and a GI50 (COLO 205 [20]) of less than 10 nM. It also gave a GI50 (SR [21]) of less than 10 nM, an LC50 (HCT-116 [22]) greater than 100 µM and a GI50 (HCT-15 [23]) of less than 10 nM. The LC50 (SR [24]) was greater than 100 µM, the IC50 (HL-60 [25]) was 143 nM and the TGI (PC-3 [26]) was 18.8 µM. It also gave an LC50 (HCC 2998 [27]) of 52.9 µM, an LC50 (CCRF-CEM [28]) of 20 µM and a GI50 (LOX IMVI [29]) of less than 10 nM. The LC50 (PC-3 [30]) was 70.3 µM, the GI50 (T47D [31]) was less than 10 nM and the LC50 (RPMI-8226 [32]) was greater than 100 µM. For the same molecule, the GI50 (HL-60 [33]) was less than 10 nM, the GI50 (SW-620 [34]) was less than 10 nM and the GI50 (UACC-62 [35]) was 486 nM. The TGI (SR [36]) was 2840 nM, the LC50 (NCI/ADR-RES [37]) was 75.5 µM and the TGI (K562 [38]) was 1170 nM. It also gave an LC50 (MCF7 [39]) of 72.2 µM, a TGI (T47D [40]) of less than 10 µM and a TGI (SK-MEL-5 [41]) of 15.2 µM. The TGI (CCRF-CEM [42]) was 30 µM, the TGI (HCT-15 [43]) was 14.4 µM and the GI50 (SK-MEL-5 [44]) was 199 nM. The GI50 (HCC 2998 [45]) was 1250 nM, the TGI (MOLT-4 [46]) was 9.8 µM and the TGI (HCC 2998 [47]) was 16.4 µM. The LC50 (CCRF-CEM [48]) was 100 µM, the TGI (HCT-116 [49]) was 32.6 µM and the GI50 (K562 [50]) was less than 10 nM. The LC50 (SK-MEL-5 [51]) was 38.9 µM, the TGI (HL-60 [52]) was 1000 nM and the LC50 (Malme-3M [53]) was greater than 100 µM. It also gave a TGI (MCF7 [54]) of 18.3 µM, a TGI (RPMI-8226 [55]) of 13.7 µM and a TGI (HT-29 [56]) of 12.6 µM. For the same molecule, the LC50 (UACC-62 [57]) was 42.9 µM, the IC50 (Jurkat) was 7.7 µM and the GI50 (HT-29 [58]) was less than 10 nM. It also gave an LC50 (T47D [59]) of 25.6 µM, a GI50 (MCF7 [60]) of 50.3 nM and a TGI (Malme-3M [61]) of 32.6 µM. The GI50 (PC-3 [62]) was less than 10 nM and the GI50 (Malme-3M [63]) was 47.4 nM.
